# Measured values as given in ChEMBL document CHEMBL4270555, “Synthesis and biological evaluation of magnolol derivatives as melatonergic receptor agonists with potential use in depression” (Eur J Med Chem, 2018).
# The source made the active and inactive calls. The rule behind the calls is not given here.
# Columns and labels:
# [1] = Retention time of the compound by UPLC-IT-TOF-MS analysis; assay type: physicochemical
# How it was run: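 Retention on C18 column (100 × 2.1 mm, 1.8 µm) at 30 °C; mobile phase A 0.05% formic acid in water, B 0.05% formic acid in acetonitrile, 0.2 mL/min, linear 5–100% B over 0–18.0 min; IT-TOF-MS detection in positive and negative modes.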
# [2] = Drug level in Sprague-Dawley rat feces treated with Magnolol-4'-O-beta-D-glucopyranoside at 100 mg/kg, po by UPLC-IT-TOF-MS analysis; assay type: ADME, organism-based; details: in vivo
# How it was run: (§1)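 Rats (n = 6) housed in metabolic cages received 100.0 mg/kg orally; controls received 0.5% CMC-Na. Plasma, urine and faeces were collected and analyzed by LC-IT-TOF-MS on a C18 column at 30 °C. Gradient 5–100% acetonitrile with 0.05% formic acid over 18 min at 0.2 mL/min; positive and negative ion MS/MS.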
# [3] = Drug level in Sprague-Dawley rat urine treated with Magnolol-4'-O-beta-D-glucopyranoside at 100 mg/kg, po by UPLC-IT-TOF-MS analysis; assay type: ADME, organism-based; details: in vivo; how it was run: as §1
# [4] = target: Melatonin receptor type 1A (Homo sapiens, UniProt P48039); assay: Agonist activity at human MT1 receptor expressed in HEK293 cells at 1 mM after 24 hrs by Fluo-8 dye-based calcium assay relative to control; assay type: functional, cell-based
# Sequence of Melatonin receptor type 1A (P48039 whole entry): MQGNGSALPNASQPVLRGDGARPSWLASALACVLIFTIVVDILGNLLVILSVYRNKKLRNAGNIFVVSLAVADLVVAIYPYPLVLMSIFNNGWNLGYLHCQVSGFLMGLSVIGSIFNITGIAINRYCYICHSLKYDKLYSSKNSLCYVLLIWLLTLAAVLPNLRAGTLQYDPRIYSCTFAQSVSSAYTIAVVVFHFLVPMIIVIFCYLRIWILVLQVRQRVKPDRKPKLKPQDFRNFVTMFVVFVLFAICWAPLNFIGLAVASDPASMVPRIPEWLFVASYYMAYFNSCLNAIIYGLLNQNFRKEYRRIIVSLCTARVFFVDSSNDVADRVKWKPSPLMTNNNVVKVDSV
# How it was run: (§2)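 Fluo-8 calcium assay in HEK293 cells stably expressing human MT1 or MT2, seeded 4×10^4/well and incubated 24 h. Compounds tested at 1.00 mM, agomelatine positive control at 3.33 µM; fluorescence at ex 485/em 525 nm. Agonism expressed as mean ± SD, n = 3.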
# [5] = target: T1, Melatonin receptor type 1B (Homo sapiens) (UniProt P49286); assay: Agonist activity at human MT2 receptor expressed in HEK293 cells at 1 mM after 24 hrs by Fluo-8 dye-based calcium assay relative to control; assay type: functional, cell-based; how it was run: as §2
# T1 sequence (whole entry): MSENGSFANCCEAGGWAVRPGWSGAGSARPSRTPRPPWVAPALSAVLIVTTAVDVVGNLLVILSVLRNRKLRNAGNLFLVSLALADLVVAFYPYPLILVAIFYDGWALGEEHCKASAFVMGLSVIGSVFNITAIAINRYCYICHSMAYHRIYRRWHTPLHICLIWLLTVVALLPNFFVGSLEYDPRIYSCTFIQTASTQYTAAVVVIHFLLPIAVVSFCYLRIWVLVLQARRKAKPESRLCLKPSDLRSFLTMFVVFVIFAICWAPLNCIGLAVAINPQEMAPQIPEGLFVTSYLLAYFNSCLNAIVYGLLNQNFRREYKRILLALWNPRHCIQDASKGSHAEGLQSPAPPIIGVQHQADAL
# Mus musculus [6] = assay: Antidepressant activity in Kunming mouse assessed as decrease in immobility time at 20 mg/kg, po by tail suspension test; assay type: functional, organism-based
# How it was run: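 Male Kunming mice (18–20 g), dosed orally and tested acoustically and visually isolated. Each was suspended 50 cm above a wooden box by tape placed about 1 cm from the tail tip for 6 min. Immobility (s) over the last 4 min was recorded automatically by video tracking; n = 10, mean ± SEM vs vehicle.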
# Mus musculus [7] = assay: Antidepressant activity in Kunming mouse assessed as decrease in immobility duration at 20 mg/kg, po by forced swim test; assay type: functional, organism-based
# How it was run: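 Male Kunming mice (18–20 g), group-housed at 22 ± 2 °C on a 12 h light/dark cycle, dosed orally. Each mouse was placed in a glass cylinder (25 cm high, 15 cm diameter) holding 10 cm of water at 25 ± 1 °C and made to swim for 6 min. Immobility over the last 4 min was scored automatically by video tracking; n = 10, mean ± SEM vs vehicle.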
# [8] = target: T1, Melatonin receptor type 1B (Homo sapiens); assay: Potency index, ratio of compound effect to magnolol effect for human MT2 receptor; assay type: functional
# [9] = Drug level in Sprague-Dawley rat plasma treated with Magnolol-4'-O-beta-D-glucopyranoside at 100 mg/kg, po by UPLC-IT-TOF-MS analysis; assay type: ADME, organism-based; details: in vivo; how it was run: as §1
Structure (SMILES),Retention_time [1] [min],Drug metabolism [3],Activity [4] [%],Activity [5] [%],further results
C=CCc1ccc(OS(=O)(=O)O)c(-c2cc(C(O)C=C)ccc2O[C@@H]2O[C@H](CO)[C@@H](O)[C@H](O)[C@H]2O)c1 (some centres undefined),9.24,–,–,–,Drug metabolism [2]: Metabolite_Detected
C=CCc1ccc(O)c(-c2cc(C(=O)C=C)ccc2O[C@@H]2O[C@H](CO)[C@@H](O)[C@H](O)[C@H]2O)c1,10.59,Metabolite_Detected,–,–,–
C=CCc1ccc(O)c(-c2cc(CC=C)ccc2OC(=O)c2ccc(N)cc2)c1,–,–,-1.55,5.17,–
C=CC(=O)c1ccc(O)c(-c2cc(C(=O)CC)ccc2OS(=O)(=O)O)c1,9.05,Metabolite_Detected,–,–,–
C=CC(O)c1ccc(O[C@@H]2O[C@H](C(=O)O)[C@@H](O)[C@H](O)[C@H]2O)c(-c2cc(CC(C)O)ccc2OC)c1 (some centres undefined),8.7,Metabolite_Detected,–,–,–
Oc1ccc(CC2CO2)cc1-c1cc(CC2CO2)ccc1O (centres undefined),–,–,2.18,-3.39,–
C=CC(=O)c1ccc(O[C@@H]2O[C@H](C(=O)O)[C@@H](O)[C@H](O)[C@H]2O)c(-c2cc(C(O)C=C)ccc2O)c1 (some centres undefined),9.47,Metabolite_Detected,–,–,–
C=CC(O)c1ccc(O)c(-c2cc(CCC)ccc2OS(=O)(=O)O)c1 (centres undefined),7.55,–,–,–,Drug metabolism [2]: Metabolite_Detected
CNCCC(Oc1ccc(C(F)(F)F)cc1)c1ccccc1 (centres undefined),–,–,–,–,Activity (Mus musculus [6]): Active; Activity (Mus musculus [7]): Active
C=CCc1ccc(O)c(-c2cc(CC=C)ccc2O[C@@H]2O[C@H](CO)[C@@H](OC(C)=O)[C@H](OC(C)=O)[C@H]2O)c1,–,–,31,89,Ratio [8]: 3.5 to 4.5
C=CCc1ccc(O)c(-c2cc(CC=C)ccc2OC(=O)c2ccccc2)c1,–,–,-6.5,-0.04,–
C=CCc1ccc(OC(C)=O)c(-c2cc(CC=C)ccc2OC(C)=O)c1,–,–,-1.86,-2.52,–
C=CCc1ccc(O)c(-c2cc(CC=C)ccc2O[C@@H]2O[C@H](COC(C)=O)[C@@H](OC(C)=O)[C@H](OC(C)=O)[C@H]2OC(C)=O)c1,–,–,-0.58,-2.09,–
C=CCc1ccc(OC(=O)c2ccccc2)c(-c2cc(CC=C)ccc2OC(=O)c2ccccc2)c1,–,–,-5.93,-1.72,–
C=CCc1ccc(O)c(-c2cc(CC=C)ccc2O[C@@H]2O[C@H](COC(C)=O)[C@@H](OC(C)=O)[C@H](OC(C)=O)[C@H]2O)c1,–,–,11,19.1,–
C=CCc1ccc(O[C@@H]2O[C@H](C(=O)O)[C@@H](O)[C@H](O)[C@H]2O)c(-c2cc(CC=C)ccc2O[C@@H]2O[C@H](CO)[C@@H](O)[C@H](O)[C@H]2O)c1,9.94,Metabolite_Detected,–,–,Drug metabolism [2]: Metabolite_Detected
C=CCc1ccc(OC)c(-c2cc(CC=C)ccc2O[C@@H]2O[C@H](C(=O)O)[C@@H](O)[C@H](O)[C@H]2O)c1,12.4,Metabolite_Detected,–,–,–
C=CCc1ccc(O[C@@H]2O[C@H](CO)[C@@H](O)[C@H](O)[C@H]2O)c(-c2cc(CC=C)ccc2O[C@@H]2O[C@H](CO)[C@@H](O)[C@H](O)[C@H]2O)c1,10.63,Metabolite_Detected,2.97,10.8,Drug metabolism [2]: Metabolite_Detected
COc1ccc2cccc(CCNC(C)=O)c2c1,–,–,–,–,Activity (Mus musculus [6]): Active
C=CCc1ccc(O)c(-c2cc(CC3CO3)ccc2O)c1 (centres undefined),–,–,53.8,-3.08,–
C=CC(=O)c1ccc(O[C@@H]2O[C@H](CO)[C@@H](O)[C@H](O)[C@H]2O)c(-c2cc(C(O)C=C)ccc2O)c1 (some centres undefined),10.88,Metabolite_Detected,–,–,–
C=CCc1ccc(OC)c(-c2cc(CC=C)ccc2O[C@@H]2O[C@H](CO)[C@@H](O)[C@H](O)[C@H]2O)c1,11.32,Metabolite_Detected,–,–,Drug metabolism [9]: Metabolite_Detected; Drug metabolism [2]: Metabolite_Detected

Structure (SMILES),Retention_time [1] [min],Drug metabolism [3],Activity [4] [%],Activity [5] [%],further results
C=CC(O)c1ccc(O[C@@H]2O[C@H](CO)[C@@H](O)[C@H](O)[C@H]2O)c(-c2cc(C(O)CC)ccc2OS(=O)(=O)O)c1 (some centres undefined),7.39,Metabolite_Detected,–,–,–
C=CCc1ccc(O)c(-c2cc(CC=C)ccc2OC(=O)C=C)c1,–,–,1.31,2.93,–
C=CC(O)c1ccc(O[C@@H]2O[C@H](CO)[C@@H](O)[C@H](O)[C@H]2O)c(-c2cc(CCC)ccc2OS(=O)(=O)O)c1 (some centres undefined),6.91,–,–,–,Drug metabolism [2]: Metabolite_Detected
C=CCc1ccc(O)c(-c2cc(CC=C)ccc2OC(=O)/C=C/c2ccccc2)c1,–,–,56.8,25.6,–
C=CCc1ccc(O)c(-c2cc(CC=C)ccc2OC(=O)CCCl)c1,–,–,21,30.1,–
C=CC(O)c1ccc(O[C@@H]2O[C@H](C(=O)O)[C@@H](O)[C@H](O)[C@H]2O)c(-c2cc(C(O)CC)ccc2O[C@@H]2O[C@H](CO)[C@@H](O)[C@H](O)[C@H]2O)c1 (some centres undefined),6.75,Metabolite_Detected,–,–,Drug metabolism [2]: Metabolite_Detected
C=CCc1ccc(OC(=O)/C=C/c2cccc(F)c2)c(-c2cc(CC=C)ccc2O[C@@H]2O[C@H](CO)[C@@H](O)[C@H](O)[C@H]2O)c1,–,–,5.3,-10.5,–
C=CCc1ccc(O)c(-c2cc(CC=C)ccc2OC(=O)CCCCl)c1,–,–,32,69.7,Ratio [8]: 3.5 to 4.5
C=CCc1ccc(O)c(-c2cc(CC=C)ccc2O)c1 [MAGNOLOL],14.33,Metabolite_Detected,40.2,20,Drug metabolism [2]: Metabolite_Detected
C=CCc1ccc(O[C@@H]2O[C@H](COC(C)=O)[C@@H](OC(C)=O)[C@H](OC(C)=O)[C@H]2OC(C)=O)c(-c2cc(CC=C)ccc2O[C@@H]2O[C@H](COC(C)=O)[C@@H](OC(C)=O)[C@H](OC(C)=O)[C@H]2OC(C)=O)c1,–,–,7.09,0.04,–
C=CCc1ccc(OC(=O)c2ccccc2)c(-c2cc(CC=C)ccc2O[C@@H]2O[C@H](CO)[C@@H](O)[C@H](O)[C@H]2O)c1,–,–,13.2,-5.71,–
C=CCc1ccc(O[C@@H]2O[C@H](CO)[C@@H](O)[C@H](O)[C@H]2O)c(-c2cc(C(O)C=C)ccc2O[C@@H]2O[C@H](C(=O)O)[C@@H](O)[C@H](O)[C@H]2O)c1 (some centres undefined),7.79,Metabolite_Detected,–,–,Drug metabolism [2]: Metabolite_Detected
C=CCc1ccc(O[C@@H]2O[C@H](CO)[C@@H](O)[C@H](O)[C@H]2O)c(-c2cc(CC=C)ccc2OS(=O)(=O)O)c1,8.17,–,–,–,Drug metabolism [2]: Metabolite_Detected
C=CCc1ccc(OC(=O)/C=C/c2ccccc2)c(-c2cc(CC=C)ccc2O[C@@H]2O[C@H](CO)[C@@H](O)[C@H](O)[C@H]2O)c1,–,–,50.3,-10.1,–
C=CCc1ccc(O)c(-c2cc(CC=C)ccc2OC(C)=O)c1,–,–,91.4,77.6,–
C=CCc1ccc(OC(=O)CCCCl)c(-c2cc(CC=C)ccc2OC(=O)CCCCl)c1,–,–,8.14,2.11,–
C=CCc1ccc(O)c(-c2cc(C(O)C=C)ccc2O[C@@H]2O[C@H](CO)[C@@H](O)[C@H](O)[C@H]2O)c1 (some centres undefined),9.15,Metabolite_Detected,–,–,–
C=CCc1ccc(O)c(-c2cc(CC=C)ccc2OS(=O)(=O)O)c1,11.49,–,–,–,Drug metabolism [2]: Metabolite_Detected
C=CCc1ccc(OC(=O)/C=C/c2ccccc2)c(-c2cc(CC=C)ccc2OC(=O)/C=C/c2ccccc2)c1,–,–,28.3,3.34,–
C=CC(O)c1ccc(O)c(-c2cc(C(O)C=C)ccc2O)c1 (centres undefined),11.06,Metabolite_Detected,–,–,Drug metabolism [2]: Metabolite_Detected
C=CCc1ccc(OC(=O)C=C)c(-c2cc(CC=C)ccc2OC(=O)C=C)c1,–,–,0.04,4.57,–
